Assay results reported in the M2OR odorant receptor database.

Tests used:
Settings in all cases: stereoisomer not certain
[1] = molecular target: T1, OR13C2 (Homo sapiens) (UniProt Q8NGS9)
T1 sequence (whole entry): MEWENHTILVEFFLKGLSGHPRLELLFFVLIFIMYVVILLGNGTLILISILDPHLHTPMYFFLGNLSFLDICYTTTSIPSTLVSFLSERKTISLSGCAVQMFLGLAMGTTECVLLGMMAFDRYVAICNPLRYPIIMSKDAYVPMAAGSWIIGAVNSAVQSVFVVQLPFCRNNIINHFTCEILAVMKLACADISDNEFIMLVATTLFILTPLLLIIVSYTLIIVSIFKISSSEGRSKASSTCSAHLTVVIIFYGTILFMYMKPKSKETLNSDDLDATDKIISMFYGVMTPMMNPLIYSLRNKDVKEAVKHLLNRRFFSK
Procedure, shortened: (§1)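 Each receptor–molecule pair is labelled responsive or non-responsive (inactive) according to whether the original authors judged the measured signal statistically different from baseline. The data were taken from the main text and supplementary material of published papers and checked for typos and inconsistencies. Assay methods differed by source, with transient luciferase assays in mammalian cell lines being common.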

[2] = molecular target: T2, OR13C3 (Homo sapiens) (UniProt Q8NGS6)
T2 sequence (whole entry): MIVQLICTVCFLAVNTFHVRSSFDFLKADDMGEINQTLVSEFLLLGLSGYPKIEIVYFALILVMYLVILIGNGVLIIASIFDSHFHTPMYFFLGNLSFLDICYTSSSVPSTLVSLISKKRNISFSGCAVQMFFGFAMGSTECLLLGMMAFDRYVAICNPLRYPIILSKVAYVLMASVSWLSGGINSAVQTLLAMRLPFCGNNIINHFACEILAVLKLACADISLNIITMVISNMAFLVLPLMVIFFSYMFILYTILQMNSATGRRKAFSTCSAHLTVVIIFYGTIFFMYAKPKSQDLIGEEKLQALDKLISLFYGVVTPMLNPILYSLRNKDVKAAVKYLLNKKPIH
Procedure, shortened: as §1

[3] = molecular target: T3, OR13C4 (Homo sapiens) (UniProt Q8NGS5)
T3 sequence (whole entry): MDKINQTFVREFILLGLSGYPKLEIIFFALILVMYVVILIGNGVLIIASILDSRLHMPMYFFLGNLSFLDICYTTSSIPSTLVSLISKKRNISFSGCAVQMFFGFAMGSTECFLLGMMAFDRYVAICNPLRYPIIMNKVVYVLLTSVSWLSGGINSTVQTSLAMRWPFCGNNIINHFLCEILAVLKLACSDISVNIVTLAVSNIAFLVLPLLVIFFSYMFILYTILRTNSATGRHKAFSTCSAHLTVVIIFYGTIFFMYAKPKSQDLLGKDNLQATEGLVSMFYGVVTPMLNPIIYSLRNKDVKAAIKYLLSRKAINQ
Procedure, shortened: as §1

[4] = molecular target: T4, OR13C5 (Homo sapiens) (UniProt Q8NGS8)
T4 sequence (whole entry): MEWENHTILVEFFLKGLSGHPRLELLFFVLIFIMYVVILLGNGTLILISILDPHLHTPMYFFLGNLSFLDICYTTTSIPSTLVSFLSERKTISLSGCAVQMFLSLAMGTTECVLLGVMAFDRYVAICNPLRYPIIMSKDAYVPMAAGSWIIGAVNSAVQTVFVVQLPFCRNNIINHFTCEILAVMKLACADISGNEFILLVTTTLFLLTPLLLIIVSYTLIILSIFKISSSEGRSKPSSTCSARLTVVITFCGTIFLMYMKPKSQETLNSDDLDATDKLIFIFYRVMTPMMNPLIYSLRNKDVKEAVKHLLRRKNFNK
Procedure, shortened: as §1

[5] = molecular target: T5, OR13C8 (Homo sapiens) (UniProt Q8NGS7)
T5 sequence (whole entry): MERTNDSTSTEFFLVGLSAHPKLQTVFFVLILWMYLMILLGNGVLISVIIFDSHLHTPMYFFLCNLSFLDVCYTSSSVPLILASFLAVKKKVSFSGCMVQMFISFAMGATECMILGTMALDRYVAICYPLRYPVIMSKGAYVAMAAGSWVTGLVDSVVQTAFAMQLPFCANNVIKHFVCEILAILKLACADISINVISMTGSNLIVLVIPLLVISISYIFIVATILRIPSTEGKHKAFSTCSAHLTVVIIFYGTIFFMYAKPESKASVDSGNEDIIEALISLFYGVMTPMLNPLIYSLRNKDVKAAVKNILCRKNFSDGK
Procedure, shortened: as §1

[6] = molecular target: T6, OR13C9 (Homo sapiens) (UniProt Q8NGT0)
T6 sequence (whole entry): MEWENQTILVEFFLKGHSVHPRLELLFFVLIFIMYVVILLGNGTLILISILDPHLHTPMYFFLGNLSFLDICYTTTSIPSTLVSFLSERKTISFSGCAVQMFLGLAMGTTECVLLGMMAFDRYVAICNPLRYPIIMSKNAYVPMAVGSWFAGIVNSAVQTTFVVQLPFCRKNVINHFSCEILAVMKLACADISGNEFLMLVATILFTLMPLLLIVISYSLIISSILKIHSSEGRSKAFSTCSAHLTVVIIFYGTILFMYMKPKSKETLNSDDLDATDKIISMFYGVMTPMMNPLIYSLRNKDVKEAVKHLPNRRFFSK
Procedure, shortened: as §1

[7] = molecular target: T7, OR13D1 (Homo sapiens) (UniProt Q8NGV5)
T7 sequence (whole entry): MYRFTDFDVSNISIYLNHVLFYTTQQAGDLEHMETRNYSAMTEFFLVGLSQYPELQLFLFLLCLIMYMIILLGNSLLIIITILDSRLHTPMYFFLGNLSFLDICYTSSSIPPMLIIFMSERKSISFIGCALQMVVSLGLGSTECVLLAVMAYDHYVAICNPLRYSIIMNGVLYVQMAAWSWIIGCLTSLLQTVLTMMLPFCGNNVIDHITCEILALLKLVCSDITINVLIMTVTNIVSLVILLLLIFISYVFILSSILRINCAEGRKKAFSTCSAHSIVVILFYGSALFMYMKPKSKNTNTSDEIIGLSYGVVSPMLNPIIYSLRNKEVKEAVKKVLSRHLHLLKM
Procedure, shortened: as §1

[8] = molecular target: T8, OR13F1 (Homo sapiens) (UniProt Q8NGS4)
T8 sequence (whole entry): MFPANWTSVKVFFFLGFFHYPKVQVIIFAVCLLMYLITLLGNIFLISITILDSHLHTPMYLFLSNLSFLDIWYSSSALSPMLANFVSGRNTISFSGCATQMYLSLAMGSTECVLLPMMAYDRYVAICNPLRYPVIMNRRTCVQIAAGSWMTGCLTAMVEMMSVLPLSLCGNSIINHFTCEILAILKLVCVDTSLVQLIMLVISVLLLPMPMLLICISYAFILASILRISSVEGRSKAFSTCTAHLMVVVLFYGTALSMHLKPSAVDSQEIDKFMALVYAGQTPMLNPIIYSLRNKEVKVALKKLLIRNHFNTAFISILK
Procedure, shortened: as §1

[9] = molecular target: T9, OR13G1 (Homo sapiens) (UniProt Q8NGZ3)
T9 sequence (whole entry): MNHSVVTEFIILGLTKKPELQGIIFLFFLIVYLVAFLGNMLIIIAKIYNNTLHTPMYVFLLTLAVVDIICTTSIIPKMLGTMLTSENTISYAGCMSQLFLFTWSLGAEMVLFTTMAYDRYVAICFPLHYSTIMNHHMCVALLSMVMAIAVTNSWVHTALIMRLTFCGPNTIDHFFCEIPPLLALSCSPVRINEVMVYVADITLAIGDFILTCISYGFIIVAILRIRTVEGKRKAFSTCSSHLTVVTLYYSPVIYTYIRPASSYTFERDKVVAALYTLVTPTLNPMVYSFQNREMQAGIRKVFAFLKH
Procedure, shortened: as §1

[10] = molecular target: T10, OR13H1 (Homo sapiens) (UniProt Q8NG92)
T10 sequence (whole entry): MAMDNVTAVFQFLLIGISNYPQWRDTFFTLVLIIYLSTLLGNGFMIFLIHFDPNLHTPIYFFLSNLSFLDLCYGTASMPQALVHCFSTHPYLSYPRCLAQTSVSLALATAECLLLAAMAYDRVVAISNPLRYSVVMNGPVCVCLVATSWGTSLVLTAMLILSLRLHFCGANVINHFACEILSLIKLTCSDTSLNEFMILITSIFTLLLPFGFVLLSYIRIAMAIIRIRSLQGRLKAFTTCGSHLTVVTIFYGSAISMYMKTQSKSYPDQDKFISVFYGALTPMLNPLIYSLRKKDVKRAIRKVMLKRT
Procedure, shortened: as §1

[11] = molecular target: T11, OR13J1 (Homo sapiens) (UniProt Q8NGT2)
T11 sequence (whole entry): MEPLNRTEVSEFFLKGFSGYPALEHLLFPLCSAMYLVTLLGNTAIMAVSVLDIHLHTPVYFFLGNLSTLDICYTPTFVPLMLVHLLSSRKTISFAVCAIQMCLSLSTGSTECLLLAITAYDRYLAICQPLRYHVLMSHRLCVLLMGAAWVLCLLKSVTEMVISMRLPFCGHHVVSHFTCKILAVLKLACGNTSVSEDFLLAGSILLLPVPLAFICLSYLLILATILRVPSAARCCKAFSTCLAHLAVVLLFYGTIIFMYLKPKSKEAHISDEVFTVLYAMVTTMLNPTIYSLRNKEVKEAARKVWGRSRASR
Procedure, shortened: as §1

[12] = molecular target: T12, OR14A16 (Homo sapiens) (UniProt Q8NHC5)
T12 sequence (whole entry): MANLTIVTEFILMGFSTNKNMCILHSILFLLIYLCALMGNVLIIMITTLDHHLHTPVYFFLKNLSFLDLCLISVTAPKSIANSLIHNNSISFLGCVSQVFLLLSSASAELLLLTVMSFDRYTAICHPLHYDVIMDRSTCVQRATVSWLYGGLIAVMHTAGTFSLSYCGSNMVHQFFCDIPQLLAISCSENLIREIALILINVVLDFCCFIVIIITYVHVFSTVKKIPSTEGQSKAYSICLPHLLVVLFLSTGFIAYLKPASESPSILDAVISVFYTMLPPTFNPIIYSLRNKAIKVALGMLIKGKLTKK
Procedure, shortened: as §1

[13] = molecular target: T13, OR14A2 (Homo sapiens) (UniProt Q96R54)
T13 sequence (whole entry): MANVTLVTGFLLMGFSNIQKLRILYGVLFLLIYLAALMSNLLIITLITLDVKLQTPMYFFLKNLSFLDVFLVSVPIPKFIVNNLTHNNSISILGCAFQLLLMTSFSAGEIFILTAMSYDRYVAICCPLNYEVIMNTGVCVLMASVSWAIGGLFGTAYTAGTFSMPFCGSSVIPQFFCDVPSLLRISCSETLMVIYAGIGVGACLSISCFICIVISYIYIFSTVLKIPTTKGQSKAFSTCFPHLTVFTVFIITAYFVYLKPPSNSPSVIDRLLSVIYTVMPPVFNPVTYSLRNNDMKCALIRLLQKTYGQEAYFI
Procedure, shortened: as §1

[14] = molecular target: T14, OR14C36 (Homo sapiens) (UniProt Q8NHC7)
T14 sequence (whole entry): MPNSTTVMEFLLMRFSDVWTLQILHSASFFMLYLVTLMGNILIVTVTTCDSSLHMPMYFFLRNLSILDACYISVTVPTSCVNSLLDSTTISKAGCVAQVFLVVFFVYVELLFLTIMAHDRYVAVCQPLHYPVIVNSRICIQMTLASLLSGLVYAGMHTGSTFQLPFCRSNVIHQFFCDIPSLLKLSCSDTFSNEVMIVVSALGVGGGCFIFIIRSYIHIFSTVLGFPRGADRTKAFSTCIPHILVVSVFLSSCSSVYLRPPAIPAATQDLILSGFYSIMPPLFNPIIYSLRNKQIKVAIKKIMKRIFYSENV
Procedure, shortened: as §1

[15] = molecular target: T15, OR14I1 (Homo sapiens) (UniProt A6ND48)
T15 sequence (whole entry): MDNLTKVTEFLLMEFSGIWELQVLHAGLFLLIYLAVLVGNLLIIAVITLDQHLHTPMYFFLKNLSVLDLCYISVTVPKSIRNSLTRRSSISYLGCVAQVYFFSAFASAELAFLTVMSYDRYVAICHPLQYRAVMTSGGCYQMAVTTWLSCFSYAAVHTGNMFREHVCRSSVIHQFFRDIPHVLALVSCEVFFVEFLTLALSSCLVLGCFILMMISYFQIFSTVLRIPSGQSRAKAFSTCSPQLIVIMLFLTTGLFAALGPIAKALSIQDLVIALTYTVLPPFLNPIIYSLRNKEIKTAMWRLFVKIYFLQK
Procedure, shortened: as §1

[16] = molecular target: T16, OR14J1 (Homo sapiens) (UniProt Q9UGF5)
T16 sequence (whole entry): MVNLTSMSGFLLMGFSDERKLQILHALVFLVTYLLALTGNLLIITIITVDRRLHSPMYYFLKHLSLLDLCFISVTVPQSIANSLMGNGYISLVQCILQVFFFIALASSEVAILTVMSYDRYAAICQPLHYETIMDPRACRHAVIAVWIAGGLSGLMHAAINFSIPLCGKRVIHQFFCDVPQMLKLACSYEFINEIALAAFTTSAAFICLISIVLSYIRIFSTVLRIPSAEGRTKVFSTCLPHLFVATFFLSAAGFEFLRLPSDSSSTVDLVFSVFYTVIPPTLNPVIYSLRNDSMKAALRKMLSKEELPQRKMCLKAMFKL
Procedure, shortened: as §1

[17] = molecular target: T17, OR14K1 (Homo sapiens) (UniProt Q8NGZ2)
T17 sequence (whole entry): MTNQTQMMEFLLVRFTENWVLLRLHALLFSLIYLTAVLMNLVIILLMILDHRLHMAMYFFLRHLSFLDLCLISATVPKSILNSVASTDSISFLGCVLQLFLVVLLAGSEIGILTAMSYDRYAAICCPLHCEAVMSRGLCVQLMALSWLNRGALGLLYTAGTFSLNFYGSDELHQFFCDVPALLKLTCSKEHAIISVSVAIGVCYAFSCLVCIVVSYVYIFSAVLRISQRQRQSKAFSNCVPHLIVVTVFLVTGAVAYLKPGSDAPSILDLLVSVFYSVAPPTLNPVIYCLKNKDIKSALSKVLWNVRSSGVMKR
Procedure, shortened: as §1

[18] = molecular target: T18, OR1A1 (Homo sapiens) (UniProt Q9P1Q5)
T18 sequence (whole entry): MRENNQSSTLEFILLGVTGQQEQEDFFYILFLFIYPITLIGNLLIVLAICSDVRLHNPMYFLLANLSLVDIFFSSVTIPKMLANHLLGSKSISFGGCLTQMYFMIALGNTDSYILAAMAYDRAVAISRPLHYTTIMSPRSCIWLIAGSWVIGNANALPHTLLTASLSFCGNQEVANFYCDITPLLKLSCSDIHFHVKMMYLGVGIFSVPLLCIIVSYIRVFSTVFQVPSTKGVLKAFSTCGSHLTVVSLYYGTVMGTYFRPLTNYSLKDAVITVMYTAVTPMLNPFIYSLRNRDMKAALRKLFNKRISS
Procedure, shortened: as §1

Measured: odorant receptor agonist call;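 further: active if original authors judged signal statistically different from baseline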

CCC(S)C(C)CO (stereo not drawn)
inactive: all assays above
